For one data set, the species on record is Homo sapiens. The data set is described as follows: Selectivity ratio of IC50 for human HDAC1 to IC50 for human HDAC6. The gist of the method: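 HDAC1 and HDAC6 IC50s are each the mean of two experiments.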
The target in data set [1] is T1, Protein deacetylase HDAC6 (Homo sapiens, UniProt Q9UBN7).
T1 sequence (Q9UBN7 whole entry): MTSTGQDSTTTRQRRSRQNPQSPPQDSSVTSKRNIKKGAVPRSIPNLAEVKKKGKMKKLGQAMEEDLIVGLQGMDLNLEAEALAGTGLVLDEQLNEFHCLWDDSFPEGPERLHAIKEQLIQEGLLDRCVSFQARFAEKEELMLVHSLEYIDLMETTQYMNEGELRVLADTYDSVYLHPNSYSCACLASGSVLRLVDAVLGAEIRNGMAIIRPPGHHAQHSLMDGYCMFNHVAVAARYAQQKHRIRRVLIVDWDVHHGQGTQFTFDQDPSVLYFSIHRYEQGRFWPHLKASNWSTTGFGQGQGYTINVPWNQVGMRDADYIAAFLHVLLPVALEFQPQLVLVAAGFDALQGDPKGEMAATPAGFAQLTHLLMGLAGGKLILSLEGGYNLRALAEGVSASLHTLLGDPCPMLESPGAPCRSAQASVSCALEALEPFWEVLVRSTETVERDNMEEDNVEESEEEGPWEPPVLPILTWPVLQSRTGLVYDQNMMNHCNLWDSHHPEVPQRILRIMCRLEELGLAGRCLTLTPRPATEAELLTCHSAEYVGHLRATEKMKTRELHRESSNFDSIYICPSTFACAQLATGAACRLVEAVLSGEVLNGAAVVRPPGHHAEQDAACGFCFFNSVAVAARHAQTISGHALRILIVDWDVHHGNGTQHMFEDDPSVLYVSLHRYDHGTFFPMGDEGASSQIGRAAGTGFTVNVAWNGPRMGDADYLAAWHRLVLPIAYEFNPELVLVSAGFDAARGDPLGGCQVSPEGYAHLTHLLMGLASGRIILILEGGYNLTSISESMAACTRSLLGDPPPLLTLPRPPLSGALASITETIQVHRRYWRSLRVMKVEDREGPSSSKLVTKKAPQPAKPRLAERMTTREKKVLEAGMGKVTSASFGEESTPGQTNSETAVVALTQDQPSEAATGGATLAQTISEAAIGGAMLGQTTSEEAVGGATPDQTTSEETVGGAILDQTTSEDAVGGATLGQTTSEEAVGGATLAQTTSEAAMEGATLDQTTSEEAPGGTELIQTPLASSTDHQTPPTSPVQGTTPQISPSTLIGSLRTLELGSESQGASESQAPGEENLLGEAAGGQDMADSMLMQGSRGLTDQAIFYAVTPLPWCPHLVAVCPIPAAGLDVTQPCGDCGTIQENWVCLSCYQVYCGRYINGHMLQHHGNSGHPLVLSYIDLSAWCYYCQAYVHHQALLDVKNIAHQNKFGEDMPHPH
The data set is described as follows: Inhibition of human HDAC6 using RHKKAc as substrate by fluorescence assay.

For data set [2], the target named is T2, Histone deacetylase 1 (Homo sapiens, UniProt Q13547). The data set is described as follows: Inhibition of human HDAC1 using RHKKAc as substrate by fluorescence assay.
Data set [3] can be described thus: Metabolic stability in human liver microsomes assessed as parent compound remaining at 60 mins in presence of NADPH. The class given is ADME, microsome. The following applies: read-out: Stability. The gist of the method:
(§1)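 Incubated in pooled liver microsomes (human or mouse as per line) with NADPH cofactor; all tests run in duplicate.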

Data set [4] can be described thus: Half life in human liver microsomes in presence of NADPH. Type of data set: ADME, microsome. In a few lines:
as §1
Background: Liver microsomes are vesicles of endoplasmic reticulum, rich in cytochrome P450 enzymes.

A short description of data set [5]: Metabolic stability in mouse liver microsomes assessed as parent compound remaining at 60 mins in presence of NADPH. The class given is ADME, microsome. The following applies: read-out: Stability. The gist of the method:
as §1

The nature of data set [6]: Half life in mouse liver microsomes in presence of NADPH. Type of data set: ADME, microsome. In a few lines:
as §1

Data set [7] deals with T3, Protein deacetylase HDAC6 (Homo sapiens) (UniProt Q9UBN7).
T3 sequence (whole entry): T1 sequence (Q9UBN7 whole entry)
The data set is described as follows: Inhibition of HDAC6 in HEK293 cells assessed as induction of tubulin acetylation after 24 hrs by Western blot method. Type of data set: cell-based. In a few lines: (§2)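 HEK293 cells are treated with compound, and acetylated tubulin and histone H3 are detected by Western blot with GAPDH as loading control. Each blot carries a tubastatin 10 µM positive control and a DMSO or medium negative control.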
A general note: In western blotting, separated proteins are transferred to a membrane and probed.

For data set [8], the system named is Liver. The data set is described as follows: Prodrug conversion in human liver microsomes assessed as N-[5-(5,6-Dichloro-1H-indol-1-yl)pentyl]-2-mercaptoacetamide formation measured over 60 mins. Type of data set: ADME, microsome. In a few lines: (§3)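 Disulfide prodrug incubated with pooled human or mouse liver microsomes, with the released free mercaptoacetamide measured over time. Percent released is taken as the measured thiol concentration divided by twice the initial prodrug concentration.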

The subject of data set [9] is Liver. The data set is described as follows: Prodrug conversion in mouse liver microsomes assessed as N-[5-(5,6-Dichloro-1H-indol-1-yl)pentyl]-2-mercaptoacetamide formation measured over 60 mins. Type of data set: ADME, microsome. In a few lines:
as §3

For data set [10], the target named is T2, Histone deacetylase 1. The data set is described as follows: Inhibition of HDAC1 in HEK293 cells assessed as increase in histone H3 acetylation at 5 uM after 24 hrs by Western blot method. The class given is cell-based. The gist of the method: as §2
A further data set concerns Mus musculus. The data set is described as follows: In vivo inhibition of HDAC6 in C57Bl/6J mouse assessed as increase in tubulin acetylation in cerebral cortex at 20 mg/kg, ip first dose administered in evening followed by second dose in next day morning measured 6 hrs post last dose by Western blot method relative to vehicle-treated control. Type of data set: functional. Set-up: scale not given: the % may be the effect or the level left. In a few lines:
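Mice (n=3) are dosed 20 mg/kg IP at 18:00, then dosed again at 20 mg/kg at 10:00 the next morning, and killed 6 h later. Cortex is taken for Western blot of acetyl-tubulin with GAPDH as loading control. Densitometric acetyl-tubulin/GAPDH ratio is expressed as % of vehicle-treated mice; significance is set at p<0.05.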

For data set [11], the system named is Liver. The data set is described as follows: Prodrug conversion in human liver microsomes assessed as N-[4-[(5,7-Dichloroquinolin-8-yl)amino]butyl]-2-mercaptoacetamide formation measured over 60 mins. The class given is ADME, microsome. The following applies: 1 h. In a few lines:
as §3

The test system of data set [12] is Liver. The data set is described as follows: Prodrug conversion in mouse liver microsomes assessed as N-[4-[(5,7-Dichloroquinolin-8-yl)amino]butyl]-2-mercaptoacetamide formation measured over 60 mins. Type of data set: ADME, microsome. The following applies: 1 h. In a few lines: as §3

Calls of active or inactive are those of the source. The rule behind the calls is not given here.

As usually defined, the IC50 is the concentration that inhibits the measured activity by half. What is called half-life is how long it takes for the measured level to halve.

T2 sequence (Q13547 whole entry): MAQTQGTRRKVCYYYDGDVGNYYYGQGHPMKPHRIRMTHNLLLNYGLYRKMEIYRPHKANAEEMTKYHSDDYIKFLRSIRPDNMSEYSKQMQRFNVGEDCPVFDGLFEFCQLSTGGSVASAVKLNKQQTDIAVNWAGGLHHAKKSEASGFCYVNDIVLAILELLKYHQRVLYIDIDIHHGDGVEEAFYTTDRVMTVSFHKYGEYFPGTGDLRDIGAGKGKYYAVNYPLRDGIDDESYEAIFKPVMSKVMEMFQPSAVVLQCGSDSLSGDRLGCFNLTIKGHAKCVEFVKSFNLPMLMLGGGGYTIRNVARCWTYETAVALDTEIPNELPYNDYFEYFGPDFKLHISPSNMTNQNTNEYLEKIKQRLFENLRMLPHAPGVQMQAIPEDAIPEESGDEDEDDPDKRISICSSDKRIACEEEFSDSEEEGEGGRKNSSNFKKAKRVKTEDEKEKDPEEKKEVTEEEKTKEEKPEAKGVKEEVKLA

For the compound `CC(C)c1cn(CCCCCCNC(=O)CS)c2cc(Cl)c(Cl)cc12`, the Ratio IC50 in the data set filed under Homo sapiens is 18. Moreover, the results for the IC50 (in data set [1]; against Histone deacetylase 1 [2]) were 1570 nM and 28700 nM, respectively. The remaining at 1 h stood at 33.3% in [3] and 44.3% in [5]. For the same compound, the half-life in [4] came out at 48.8 min; in data set [6] it was 70 min.

With `O=C(CS)NCCCCCn1ccc2cc(Cl)c(Cl)cc21`, in the data set filed under Homo sapiens, the Ratio IC50 was determined as 657. In addition, the half-maximal inhibitory concentration (IC50) in data set [1] was 11.4 nM; at Histone deacetylase 1 [2], 7490 nM. In addition, in data set [7], the inhibition entry was “Dose-dependent effect”. Also, the remaining at 1 h in [3] was found to be 25.3%; in data set [5], 29.5%. The half-life in data set [4] came out at 35.2 min; in data set [6] it was 41.3 min.

`CC(C)C(=O)SCC(=O)NCCCCCn1ccc2cc(Cl)c(Cl)cc21`: the inhibition result in data set [7] is “Dose-dependent effect”. Also, the remaining at 1 h in data set [3] and in data set [5] was less than 1% in each case. The half-life in data set [4] and in data set [6] was less than 1 min throughout. Further, the Drug metabolism entry in the data set on Liver [8] and in the data set with Liver [9] was “Metabolite_Detected” in each case.

Take `O=C(CS)NCCCCCCn1cc(Cl)c2cc(Cl)c(Cl)cc21`: the Ratio IC50 in the data set filed under Homo sapiens was more than 124. In addition, the half-maximal inhibitory concentration (IC50) was 241 nM in [1] and more than 30000 nM against Histone deacetylase 1 [2].

Turning to `O=C(CS)NCCCCCOc1c(Cl)cc(Cl)c2cccnc12`, in the data set listed under Homo sapiens, the Ratio IC50 was more than 901. The IC50 is 33.3 nM in [1] and more than 30000 nM on Histone deacetylase 1 [2].

As for `O=C(CS)NCCCCCCn1ccc2cc(Cl)c(Cl)cc21`, the Ratio IC50 in the data set listed under Homo sapiens is more than 470. Besides, the results for the half-maximal inhibitory concentration (IC50) (in data set [1]; against Histone deacetylase 1 [2]) were 63.9 nM and more than 30000 nM, respectively.

Take `O=C(CS)NCCCCNc1c(Cl)cc(Cl)c2cccnc12`: the figures for the IC50 (in [1]; on Histone deacetylase 1 [2]) were 2.79 nM and 6880 nM, respectively. The remaining at 1 h is 22.3% in [3] and 61.7% in data set [5]. Moreover, the values for the half-life in [4] and in data set [6] were 32.2 min and 91.2 min, respectively.

Turning to `O=C(CSSCC(=O)NCCCCCn1ccc2cc(Cl)c(Cl)cc21)NCCCCCn1ccc2cc(Cl)c(Cl)cc21`, the inhibition entry in data set [7] was “Dose-dependent effect”. Moreover, the inhibition entry on Histone deacetylase 1 [10] is “Active”. Also, the remaining at 1 h in data set [3] stood at 40.5%; in data set [5] it was 18.2%. For the same compound, the half-life in [4] is 49.5 min; in [6] it was 24.8 min. The Drug metabolism result in the data set with Liver [8] and in the data set with Liver [9] was “Metabolite_Detected” throughout. In addition, the Activity with Mus musculus is given as 40%.

Compound `O=C(CS)NCC(S)CCCn1ccc2cc(Cl)c(Cl)cc21` (stereo unspecified) came in with an IC50 in data set [1] of 534 nM.

On to `O=C(CSSCC(=O)NCCCCNc1c(Cl)cc(Cl)c2cccnc12)NCCCCNc1c(Cl)cc(Cl)c2cccnc12`, for which the inhibition result in data set [7] was “Dose-dependent effect”. In addition, the inhibition entry on Histone deacetylase 1 [10] is “Active”. Besides, the remaining at 1 h in data set [3] turned out to be 8.5%; in data set [5], 18.2%. Further, the figures for the half-life in data set [4] and in data set [6] were 20.7 min and 25.9 min, respectively. The Drug metabolism result in the data set on Liver [11] and with Liver [12] was “Metabolite_Detected” throughout. Also, in the data set with Mus musculus, the Activity was found to be 30%.

With `O=C(CS)NCCCCCCn1ccc2cc(F)c(Cl)cc21`, in the data set filed under Homo sapiens, the Ratio IC50 turned out to be 450. For the same compound, the values for the IC50 (in data set [1]; against Histone deacetylase 1 [2]) were 65.1 nM and 29300 nM, respectively.

Take `O=C(CS)NCCCCCNc1c(Cl)cc(Cl)c2cccnc12`: in the data set filed under Homo sapiens, the Ratio IC50 is 444. Further, the IC50 in [1] was 14.8 nM; against Histone deacetylase 1 [2] it was 6570 nM. Besides, the remaining at 1 h in [3] worked out at 32.1%; in data set [5] it was 39.6%. Also, the half-life in data set [4] stood at 42.5 min; in data set [6], 51 min.

Values taken from ChEMBL document CHEMBL3997851, “Design and Synthesis of Mercaptoacetamides as Potent, Selective, and Brain Permeable Histone Deacetylase 6 Inhibitors” (ACS Med Chem Lett, 2017).
